Data reported in ChEMBL document CHEMBL2069181, “In vitro and in vivo trypanosomicidal activity of pyrazole-containing macrocyclic and macrobicyclic polyamines: their action on acute and chronic phases of Chagas disease” (J Med Chem, 2012).
The source made the active and inactive calls. The rule behind the calls is not given here.

Experiments:
Trypanosoma cruzi [1] = assay: Antitrypanosomal activity against Trypanosoma cruzi infected in BALB/c mouse assessed as reduction in parasitemia at 1 mg/kg, ip dosed for 5 days measured on day 30 post infection; assay type: functional; parameters: scale not given: the % may be the effect or the level left; settings: route intraperitoneal
How it was run: (§1)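 Female BALB/c mice infected with trypomastigotes, dosed ip at 1 mg/kg/day on days 5–10 postinfection; vehicle controls. Mandibular vein blood (5 μL) diluted in citrate/lysis buffer pH 7.2; parasites counted under immersion objective every 2 days from day 5 to 30, as parasites/mL.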

Trypanosoma cruzi [2] = assay: Trypanosomicidal activity against Trypanosoma cruzi epimastigotes assessed as distorted shape of protozoan cells by TEM analysis; assay type: functional, organism-based
Mus musculus [3] = assay: Toxicity in BALB/c mouse liver infected with Trypanosoma cruzi assessed as granulomas with limphocitic infiltration at 5 mg/kg, ip after 120 days postinfection by Histopathological analysis; assay type: organism-based; parameters: dose 5 mg/kg, route intraperitoneal; settings: in vivo, 2880 h
How it was run: (§2)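 Livers removed at 120 days postinfection, fixed in 10% buffered formalin, paraffin-embedded, 4–5 μm sections stained with H&E and Masson's trichrome. Blinded scoring of at least 30 fields per slide, 0 (none) to 5 (severe).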

Trypanosoma cruzi [4] = assay: Trypanosomicidal activity against Trypanosoma cruzi SN3 amastigote infected in Vero cells after 72 hrs by Giemsa staining method; assay type: functional, organism-based
How it was run: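 Vero cells seeded at 1 × 10^4/well on coverslips, grown 2 days, infected with metacyclic forms (10:1) for 24 h, washed, then treated at 1–100 μM for 72 h in RPMI/10% FBS. Amastigote reduction scored on methanol-fixed Giemsa-stained slides; four determinations; IC50.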

[5] = Selectivity index, ratio of IC50 for Vero cells to IC50 for Trypanosoma cruzi intracellular amastigote infected in Vero cells; assay type: toxicity, cell-based; settings: monkey; read-out: Ratio IC50
Trypanosoma cruzi [6] = assay: Trypanosomicidal activity against Trypanosoma cruzi SN3 epimastigote after 72 hrs by hemocytometric analysis; assay type: functional, organism-based; settings: SN3, 72 h
How it was run: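 Exponential-phase SN3 epimastigotes (Grace's medium, 10% FBS, 28 °C) seeded at 5 × 10^4 parasites/well with compounds dissolved in MTL at 1, 10, 25, 50, 100 μM.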

Mus musculus [7] = assay: Toxicity in BALB/c mouse liver infected with Trypanosoma cruzi assessed as lymphocytic infiltrations in portal tracts at 5 mg/kg, ip after 120 days postinfection Histopathological analysis; assay type: organism-based; parameters: dose 5 mg/kg, route intraperitoneal; settings: in vivo, 2880 h; how it was run: as §2
Trypanosoma cruzi [8] = assay: Trypanosomicidal activity against Trypanosoma cruzi infected in Vero cells assessed as reduction in trypomastigotes in culture medium after 10 days by Giemsa staining method; assay type: functional; parameters: scale not given: the % may be the effect or the level left
How it was run: (§3)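 Vero cells infected with metacyclic forms (10:1); compounds at IC25 added at infection for 12 h at 37 °C, then washed out and cultures grown 10 days with medium renewed every 48 h. Infected cells and amastigotes per cell counted in >100 host cells on Giemsa-stained slides; trypomastigotes in medium counted; mean of four determinations.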

[9] = Selectivity index, ratio of IC50 for Vero cells to IC50 for Trypanosoma cruzi epimastigote; assay type: toxicity, cell-based; settings: monkey, Vero cells versus Trypanosoma cruzi epimastigotes; read-out: Ratio IC50
Mus musculus [10] = assay: Toxicity in BALB/c mouse liver infected with Trypanosoma cruzi assessed as blood vessels with thickened walls at 5 mg/kg, ip after 120 days postinfection by Histopathological analysis; assay type: organism-based, Blood vessel; parameters: dose 5 mg/kg, route intraperitoneal; settings: in vivo, 2880 h; how it was run: as §2
Trypanosoma cruzi [11] = assay: Trypanosomicidal activity against Trypanosoma cruzi epimastigotes assessed as inhibition of acetate metabolite excretion after 96 hrs by NMR analysis; assay type: functional
How it was run: (§4)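 Epimastigotes (5 × 10^5 cells/mL) exposed to IC25 of compound for 96 h at 28 °C; supernatant after centrifugation analysed by 1H NMR with DSS reference, compared against untreated cultures.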

Mus musculus [12] = assay: Toxicity in BALB/c mouse liver infected with Trypanosoma cruzi assessed as hepatic destruction in portal tracts at 5 mg/kg, ip after 120 days postinfection by Histopathological analysis; assay type: organism-based; parameters: dose 5 mg/kg, route intraperitoneal; settings: in vivo, 2880 h; how it was run: as §2
Vero = assay: Cytotoxicity against African green monkey Vero cells assessed as cell viability after 72 hrs by flow cytometric analysis; assay type: cell-based; settings: Chlorocebus sabaeus
How it was run: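 Vero cells grown in RPMI with 10% inactivated FBS at 37 °C, 5% CO2, seeded at 1 × 10^5 cells/mL, grown 2 days, then exposed to 1–100 μM compound for 72 h. Viability measured by flow cytometry; IC50 by linear regression.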

Trypanosoma cruzi [13] = assay: Inhibition of Trypanosoma cruzi epimastigotes Fe-SOD at 50 ug/ml by NBT reduction assay
How it was run: (§5)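 Enzyme from epimastigotes grown without FBS (excreted Fe-SOD), sonicated in STE buffer pH 7.8, centrifuged, supernatant protein by Bradford; human erythrocyte CuZn-SOD for comparison. NBT reduction by superoxide (Beyer–Fridovich): methionine, NBT, Triton X-100, riboflavin, homogenate plus compound; A560 read before and after 10 min UV illumination with stirring. Five separate determinations; Newman–Keuls test against control.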

Mus musculus [14] = assay: Toxicity in BALB/c mouse liver infected with Trypanosoma cruzi assessed as intestinal hemorrhage at 5 mg/kg, ip after 120 days postinfection by Histopathological analysis; assay type: organism-based; parameters: dose 5 mg/kg, route intraperitoneal; settings: in vivo, 2880 h; how it was run: as §2
Mus musculus [15] = assay: Toxicity in BALB/c mouse liver infected with Trypanosoma cruzi assessed as delocalized hepatic destruction at 5 mg/kg, ip after 120 days postinfection by Histopathological analysis; assay type: organism-based; parameters: dose 5 mg/kg, route intraperitoneal; settings: in vivo, 2880 h; how it was run: as §2
Trypanosoma cruzi [16] = assay: Trypanosomicidal activity against Trypanosoma cruzi infected in Vero cells assessed as reduction in amastigotes per infected Vero cells after 6 days by Giemsa staining method; assay type: functional; parameters: scale not given: the % may be the effect or the level left
Trypanosoma cruzi [17] = assay: Antitrypanosomal activity against Trypanosoma cruzi infected in BALB/c mouse assessed as reduction in trypomastigotes at 1 mg/kg, ip dosed for 5 days measured on day 14 post infection; assay type: functional, organism-based; parameters: dose 1 mg/kg; how it was run: as §1
Trypanosoma cruzi [18] = assay: Trypanosomicidal activity against Trypanosoma cruzi epimastigotes assessed as intense vacuolization of protozoan cells by TEM analysis; assay type: functional, organism-based
[19] = Selectivity index, ratio of IC50 for Vero cells to IC50 for Trypanosoma cruzi anexic amastigote; assay type: toxicity, cell-based; settings: monkey, Vero cells versus Trypanosoma cruzi axenic amastigotes; read-out: Ratio IC50
[20] = target: Superoxide dismutase [Cu-Zn], SOD1 (Homo sapiens) (UniProt P00441); assay: Activity of human erythrocyte Cu-Zn SOD by NBT reduction assay
Trypanosoma cruzi [21] = assay: Trypanosomicidal activity against Trypanosoma cruzi epimastigotes assessed as very electron dense protozoan cells by TEM analysis; assay type: functional, organism-based
Trypanosoma cruzi [22] = assay: Trypanosomicidal activity against Trypanosoma cruzi SN3 anexic amastigote after 48 hrs by hemocytometric analysis; assay type: functional, organism-based; settings: SN3, 48 h
How it was run: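 Axenic amastigotes obtained from epimastigotes after 3 days in supplemented M199 (10% FCS, pH 5.4, 37 °C).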

Trypanosoma cruzi [23] = assay: Inhibition of Trypanosoma cruzi epimastigotes Fe-SOD at 25 ug/ml by NBT reduction assay; how it was run: as §5
Trypanosoma cruzi [24] = assay: Trypanosomicidal activity against Trypanosoma cruzi infected in Vero cells assessed as reduction in rate of infection after 10 days by Giemsa staining method; assay type: functional; parameters: scale not given: the % may be the effect or the level left; how it was run: as §3
Trypanosoma cruzi [25] = assay: Trypanosomicidal activity against Trypanosoma cruzi epimastigotes assessed as inhibition of succinate metabolite excretion after 96 hrs by NMR analysis; assay type: functional; how it was run: as §4
[26] = Inhibition of Trypanosoma cruzi epimastigotes Fe-SOD by NBT reduction assay; how it was run: as §5
Mus musculus [27] = assay: Toxicity in BALB/c mouse liver infected with Trypanosoma cruzi assessed as necrotic cells in portal tracts at 5 mg/kg, ip after 120 days postinfection by Histopathological analysis; assay type: organism-based; parameters: dose 5 mg/kg, route intraperitoneal; settings: in vivo, 2880 h; how it was run: as §2

Sequence of Superoxide dismutase [Cu-Zn], SOD1 (Homo sapiens) (P00441 whole entry, looked up): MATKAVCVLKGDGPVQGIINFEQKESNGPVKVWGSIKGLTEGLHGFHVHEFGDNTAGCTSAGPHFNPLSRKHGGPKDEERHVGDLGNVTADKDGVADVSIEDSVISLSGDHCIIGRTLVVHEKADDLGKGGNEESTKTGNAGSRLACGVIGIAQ

inhibition (Trypanosoma cruzi [13]) [%] | Activity [20] [U/mg] | Structure (SMILES) | IC50 (Trypanosoma cruzi [4]) [µM] | selectivity ratio [5] | IC50 (Trypanosoma cruzi [6]) [µM] | selectivity ratio [9] | IC50 (Vero) [µM] | selectivity ratio [19] | IC50 (Trypanosoma cruzi [22]) [µM] | IC50 [26] [µM] | further results
98 | 23.4 | Cl.c1ccc(Cn2nc3cc2CNCCNCCNCc2cc(n(Cc4ccccc4)n2)CNCCNCCNC3)cc1 | 13.8 | 14.2 | 16.5 | 11.8 | 195 | 19.5 | 10 | 28.7 | Activity (Trypanosoma cruzi [1]): 16%; Activity (Trypanosoma cruzi [2]): Active; Activity (Mus musculus [3]): Toxic; Activity (Mus musculus [7]): Toxic; Activity (Trypanosoma cruzi [8]): 34%; Activity (Mus musculus [10]): Toxic; inhibition (INH) (Trypanosoma cruzi [11]): 23%; Activity (Mus musculus [12]): Non-toxic; Activity (Mus musculus [14]): Toxic; Activity (Mus musculus [15]): Non-toxic; Activity (Trypanosoma cruzi [16]): 26%; Activity (Trypanosoma cruzi [17]): Active; Activity (Trypanosoma cruzi [18]): Active; Activity (Trypanosoma cruzi [21]): Active; inhibition (Trypanosoma cruzi [23]): 70%; Activity (Trypanosoma cruzi [24]): >50%; inhibition (INH) (Trypanosoma cruzi [25]): 19%; Activity (Mus musculus [27]): Non-toxic
65 | 23.4 | CCCCCCCCN1CCNCc2cc([nH]n2)CNCCN(CCCCCCCC)CCNCc2cc(n[nH]2)CNCC1 | 18.4 | 1.1 | 46.4 | 0.5 | 21.5 | 1 | 20.8 | 44.6 | 
